Source: PubChem BioAssay
PRMT1 FP inh = PRMT1 methyltransferase inhibitors, primary screen, biochemical, fluorescence polarization | Protein arginine N-methyltransferase 1 (Homo sapiens), Q99873 | inhibition, % at 2.79 µM | recombinant PRMT1, activity-based probe fluorescence polarization | hit rate 1.3% among 370,000;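 active = inhibition above about 21% made by adding two undisclosed values, limit read from the data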
TDP2 inh = human TDP2 enzyme inhibitors, primary screen, biochemical, epi absorbance, recombinant enzyme; hit rate 0.34% among 370,000; AID 720702, 2013; Tyrosyl-DNA phosphodiesterase 2 (Homo sapiens), O95551; inhibition, % at 12.8 µM; T5PNP hydrolysis, p-nitrophenol absorbance 415 nm;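 active = inhibition above the mean of all tested compounds plus 3 SD, set per campaign, cut at about 25% in these data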;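 also: 0% = DMSO with enzyme and 100% = buffer with substrate but no TDP2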
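System – recombinant human TDP2 · Quantity – TDP2 enzyme at 120 nM final · Doses – single concentration, 12.8 µM nominal, with 1% DMSO · Incubation – 2 h at 37 °C · Measured by – epi absorbance of p-nitrophenol freed from T5PNP by hydrolysis · Read-out – % inhibition relative to enzyme-containing and enzyme-free wells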
GSTO1 inh = inhibitors of recombinant GSTO1, primary screen, counter-screen for RBBP9 inhibitor project, biochemical, fluorescence polarization; inhibition, % at 5.96 µM; AID 1974, 2009; hit rate 1.1% among 300,000; activity-based probe fluorescence polarization; Glutathione S-transferase omega-1 (Homo sapiens), P78417;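 active = inhibition above the campaign mean inhibition plus 3 SD, cut at about 35% in these data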;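 also: 0% = GSTO1-1 with DMSO and 100% = wells lacking GSTO1-1 enzyme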
PAD4 inh = human PAD4 inhibitors, primary screen, biochemical, fluorescence polarization, 1536-well format; Protein-arginine deiminase type-4 (Homo sapiens), Q9UM07; recombinant PAD4, RCA probe fluorescence polarization; inhibition, % at 6.36 µM; hit rate 0.41% among 330,000; AID 485272, 2010;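 active = percent inhibition above a cutoff equal to the mean of all tested compounds plus 3 SD, cut at about 15% in these data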;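 also: 0% = PAD4 with RCA probe and DMSO and 100% = probe without PAD4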
Target sequence (Q9UM07 whole entry, looked up): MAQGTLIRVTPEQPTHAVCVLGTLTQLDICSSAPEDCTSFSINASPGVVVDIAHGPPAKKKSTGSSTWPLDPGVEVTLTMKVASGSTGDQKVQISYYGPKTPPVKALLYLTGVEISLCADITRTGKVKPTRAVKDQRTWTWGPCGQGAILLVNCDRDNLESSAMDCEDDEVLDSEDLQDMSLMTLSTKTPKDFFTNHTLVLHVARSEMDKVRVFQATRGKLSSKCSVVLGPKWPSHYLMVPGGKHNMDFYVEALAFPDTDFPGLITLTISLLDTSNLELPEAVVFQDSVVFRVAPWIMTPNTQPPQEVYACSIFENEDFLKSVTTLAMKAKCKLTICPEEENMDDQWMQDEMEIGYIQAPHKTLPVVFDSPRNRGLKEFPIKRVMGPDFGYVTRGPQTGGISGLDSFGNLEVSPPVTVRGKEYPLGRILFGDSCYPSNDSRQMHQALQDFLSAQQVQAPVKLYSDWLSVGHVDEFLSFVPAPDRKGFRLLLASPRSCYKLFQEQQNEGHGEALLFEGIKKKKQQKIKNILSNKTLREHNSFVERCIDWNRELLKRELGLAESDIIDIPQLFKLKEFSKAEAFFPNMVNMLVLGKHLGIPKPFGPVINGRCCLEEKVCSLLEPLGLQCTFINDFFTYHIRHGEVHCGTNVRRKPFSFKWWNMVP
Apaf1 inhib = inhibitors of human Apaf-1 apoptosome, primary screen, biochemical, DEVD-Rh110 fluorescence, uHTS. hit rate 0.71% among 330,000. Apoptotic protease-activating factor 1 (Homo sapiens), O14727. AID 489030, 2010. reconstituted apoptosome caspase-3 activity. inhibition, % at 20 µM; active = inhibition of at least 40% at 20 µM;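 also: plate controls were DMSO wells for no effect and DEVD-CHO caspase inhibitor wells for full effect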
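Assay system – apoptosome proteins · Medium – Hepes buffer, pH 7.5 · Also added – cytochrome c with DEVD-Rh110 · Timing – 30 min compound preincubation, 50 min activation, room temperature · Detection – Rh110 fluorescence, excitation 480 nm, emission 540 nm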
GSTO1 inh conf = GSTO1 inhibitor hit confirmation, counter-screen for RBBP9 inhibitor project, biochemical, fluorescence polarization, triplicate; shares compounds with GSTO1 inh; recombinant GSTO1, probe fluorescence polarization; inhibition, % at 5.96 µM; hit rate 54% among 2,400; AID 2176, 2009;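 active = inhibition above the primary screen's cutoff, its mean inhibition plus 3 SD, cut at about 35% in these data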;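 also: loss of polarization as inhibitors block binding of rhodamine sulfonate ester activity probe; 0% = GSTO1 with DMSO and 100% = wells lacking GSTO1 enzyme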
GSTO1 recomb ABPP = inhibitors of purified human GSTO1, late-stage follow-up, biochemical, gel ABPP, SE-Rh probe, percent inhibition; shares compounds with GSTO1 inh; recombinant GSTO1, gel ABPP SE-Rh probe fluorescence; inhibition, % at 1 µM; hit rate 30% among 130;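 active = inhibition of the enzyme GSTO1 above about 75%, limit read from the data; inactive = inhibition below that limit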
Numbers without * were called inactive. In the library only some 2.6% were active in any assay of this set; here they are far more common.

Results for COC[C@@H]1CCCN1c1cccc2c1S(=O)(=O)N(C1CC1)CC[C@@H](C)O2 ?
PRMT1 FP inh: 5.5; TDP2 inh: 2.8

How did NC(=O)N/N=C/c1coc2ccc(O)cc2c1=O do in these assays?
PRMT1 FP inh: -2.4; TDP2 inh: 10.0; GSTO1 inh: 69.8*; PAD4 inh: 1.6; Apaf1 inhib: 4.5; GSTO1 inh conf: 20.3

Results for O=C1NN(c2ccccc2)C(=O)/C1=C\c1coc2ccc(O)cc2c1=O ?
PRMT1 FP inh: 20.2; TDP2 inh: -14.1; GSTO1 inh: 50.0*; PAD4 inh: -0.2; Apaf1 inhib: 5.4; GSTO1 inh conf: 35.6*

What do the screens show for `CC(CCc1ccccc1)NC(=O)COC(=O)C1CCC(C(C)(C)C)CC1` (stereo unspecified)?
PRMT1 FP inh: 2.0; TDP2 inh: -1.3; GSTO1 inh: 41.7*; PAD4 inh: 1.2; Apaf1 inhib: 31.2; GSTO1 inh conf: 31.2

What do the screens show for `CN1c2ccsc2/C(=N/NC(=O)c2c(F)cccc2F)CS1(=O)=O`?
PRMT1 FP inh: 0.6; TDP2 inh: 3.7; GSTO1 inh: 2.9; PAD4 inh: -0.5; Apaf1 inhib: -5.0

How did CCOC(=O)C1=C(c2ccccc2)NC(=O)NC1c1cc(Cl)c(O)c(OC)c1 (stereo unspecified) do in these assays?
PRMT1 FP inh: 3.1; TDP2 inh: 1.8; GSTO1 inh: -5.0; PAD4 inh: -1.5; Apaf1 inhib: 1.9

How did O=C(N/N=C/c1cccc(F)c1)c1cc(-c2ccco2)nc2ccccc12 do in these assays?
PRMT1 FP inh: 16.4; TDP2 inh: 3.6; GSTO1 inh: 40.6*; PAD4 inh: 1.1; Apaf1 inhib: 30.2; GSTO1 inh conf: 24.5

Results for CC1(C(=O)NCc2cccs2)Cc2c(-c3ccc(C(N)=O)cc3)ccnc2O1 (stereo unspecified) ?
PRMT1 FP inh: 1.0; TDP2 inh: 10.5

How did CCN(CC(=O)Nc1c(F)cccc1F)C(=O)/C=C/c1ccc2ccccc2n1 do in these assays?
PRMT1 FP inh: 5.0; TDP2 inh: -6.5; GSTO1 inh: 62.2*; PAD4 inh: -2.7; Apaf1 inhib: 27.1; GSTO1 inh conf: 32.5

How did Cc1ccc(S(=O)(=O)N/N=C/c2ccccc2O)cc1[N+](=O)[O-] do in these assays?
PRMT1 FP inh: 7.8; TDP2 inh: -2.8; GSTO1 inh: -4.8; PAD4 inh: -2.0; Apaf1 inhib: -6.2

Results for COc1ccc(-c2nn(-c3ccccc3)cc2CNC[C@H]2O[C@@H](n3cnc(C(N)=O)n3)[C@H](O)[C@@H]2O)cc1 ?
PRMT1 FP inh: -1.5; TDP2 inh: -9.6

Results for C=CCN=C1NC(c2cccc(Cl)c2)C(C(=O)OC)=C(C)N1Cc1cccc(C(F)(F)F)c1 (stereo unspecified) ?
PRMT1 FP inh: -5.3; TDP2 inh: -14.7

How did O=C(c1ccc(Br)o1)N1CCN(Cc2ccccc2Cl)CC1 do in these assays?
PRMT1 FP inh: -3.2; TDP2 inh: -4.1; GSTO1 inh: 0.1; PAD4 inh: -1.1; Apaf1 inhib: 7.7

What do the screens show for `COc1ccc([N+](=O)[O-])cc1N(CC1CO1)S(=O)(=O)c1ccc(C)cc1` (stereo unspecified)?
PRMT1 FP inh: 1.5; TDP2 inh: 6.4; GSTO1 inh: 87.6*; PAD4 inh: 2.3; Apaf1 inhib: 3.6; GSTO1 inh conf: 98.2*; GSTO1 recomb ABPP: 44.0

What do the screens show for `CC1(C(=O)Nc2cccc(NS(C)(=O)=O)c2)CCN1Cc1ccccc1OC(F)F` (stereo unspecified)?
PRMT1 FP inh: -1.9; TDP2 inh: -4.0

What do the screens show for `N#C/C(N=Nc1ccccc1O)=N\Nc1ccccc1O`?
PRMT1 FP inh: 10.4; TDP2 inh: 14.7; GSTO1 inh: 87.1*; PAD4 inh: 3.4; Apaf1 inhib: 6.5; GSTO1 inh conf: 67.9*
